From ChEMBL document CHEMBL1156266, “Antisense oligonucleotides containing conformationally constrained 2',4'-(N-methoxy)aminomethylene and 2',4'-aminooxymethylene and 2'-O,4'-C-aminomethylene bridged nucleoside analogues show improved potency in animal models” (J Med Chem, 2010) come the findings set out here.

For data set [1], the system named is Mus musculus. The experiment in a line: Toxicity in BALB/c mouse assessed as effect on body weight at 0.5 to 14.8 mg/kg, ip administered twice a week for 3 weeks measured after 72 hrs of last dose. Further details: dose 0.5-14.8 mg/kg, route intraperitoneal. Type of data set: organism-based. The settings on record: in vivo. The method in brief:
(§1)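 Male Balb/c mice, ip ASO in PBS twice weekly for 3 weeks at four dose levels. Body weight recorded before each dose. Killed 3 days after last dose. Organ weights normalized to body weight, expressed relative to the saline-treated group.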

Data set [2] deals with Mus musculus. The data set can be described thus: Reduction in PTEN mRNA expression in ip dosed BALB/c mouse liver administered twice a week for 3 weeks measured after 72 hrs of last dose by RT-PCR analysis. Type of data set: functional. In short, it runs like this:
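Male Balb/c mice, 6-week-old, ASO in PBS ip twice weekly for 3 weeks, four dose levels. Killed 72 h after last dose. Liver homogenized in guanidine isothiocyanate buffer, RNA column-purified. PTEN RNA by fluorescence qRT-PCR, normalized to cyclophilin A. Errors are SD.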

Data set [3] relates to Mus musculus. The experiment in a line: Toxicity in BALB/c mouse assessed as effect on liver weight at 0.5 to 14.8 mg/kg, ip administered twice a week for 3 weeks measured after 72 hrs of last dose. On the set-up: dose 0.5-14.8 mg/kg, route intraperitoneal. The settings on record: in vivo. Type of data set: organism-based. The method in brief:
as §1

Data set [4] has as its system Mus musculus. The data set can be described thus: Toxicity in BALB/c mouse assessed as effect on kidney weight at 0.5 to 14.8 mg/kg, ip administered twice a week for 3 weeks measured after 72 hrs of last dose. The class given is organism-based. On the set-up: dose 0.5-14.8 mg/kg, route intraperitoneal. The note with it: in vivo. The method in brief:
as §1

Data set [5] has as its system Mus musculus. The data set can be described thus: Toxicity in BALB/c mouse assessed as increase in spleen weight at 0.5 to 14.8 mg/kg, ip administered twice a week for 3 weeks measured after 72 hrs of last dose. The class given is organism-based. Further details: dose 0.5-14.8 mg/kg, route intraperitoneal. The note with it: in vivo. In short, it runs like this: as §1

The nature of data set [6]: Reduction in PTEN mRNA expression in mouse bEND.3 cells after 24 hrs by qRT-PCR analysis. Type of data set: functional, cell-based. The note with it: for pIC50: BEND3, 24 h. In short, it runs like this: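 bEnd.3 cells in DMEM/10% FBS, seeded at 1 × 10^4 cells/well the day before. Transfected 4 h at 37 °C with Lipofectin 3 μg/mL in OptiMEM, eight 1:2 dilutions (40 nM to 312.5 pM), then refed with complete medium for 24 h. PTEN RNA by qRT-PCR, normalized to cyclophilin A, as % untreated control. Triplicate plates. IC50 from sigmoidal fit, top 100%, bottom 0%.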
For orientation: Real-time PCR tracks product formation cycle by cycle.

For data set [7], the system named is Mus musculus. The data set can be described thus: Hepatotoxicity in BALB/c mouse assessed as liver ALT level at 0.5 to 14.8 mg/kg, ip administered twice a week for 3 weeks measured after 72 hrs of last dose. The class given is toxicity, organism-based. On the set-up: dose 0.5-14.8 mg/kg, route intraperitoneal. The settings on record: in vivo. The method in brief: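 Male 6-week-old Balb/c mice dosed ip in PBS twice weekly for 3 weeks: 0.7–23 mg/kg (four levels) or 0.5–14.6/14.8 mg/kg. Killed 72 h after final dose. Plasma from cardiac-puncture blood, ALT on clinical bioanalyzer. Errors are SD.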

The test system of data set [8] is Nucleic Acid. The data set can be described thus: Binding affinity to mouse PTEN mRNA assessed as melting temperature at 4 uM by thermal denaturation assay. The class given is nucleic-acid assay. In short, it runs like this:
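Duplex with complementary length-matched RNA; UV absorbance versus temperature curves in 100 mM Na+, 10 mM phosphate, 0.1 mM EDTA, 4 μM each strand. Tm is the average of two experiments.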

For data set [9], the system named is Mus musculus. The data set can be described thus: Reduction in PTEN mRNA expression in BALB/c mouse liver at 37 mg/kg, ip administered once a week for 3 weeks measured after 72 hrs of last dose by RT-PCR analysis. Type of data set: functional, organism-based. Further details: dose 37 mg/kg.

pIC50: −log10 of the molar value. Active and inactive are the calls of the source. No cut-off for these calls is given here.

What is called ED50 is the dose at which the effect has come halfway, by size or by number of responders. High values mean a need for a large dose, low ones an effect at a small dose. A word on the pIC50: it is −log10 of the IC50, conventionally taken in molar units. A high value points to a low IC50. In general, Tm refers to the temperature at the midpoint of the melting transition. As for `CON1C[C@@]2(COP(O)(=S)O[C@H]3[C@H]4ON(OC)C[C@@]3(COP(O)(=S)O[C@H]3[C@@H](O)[C@H](n5ccc(N)nc5=O)O[C@@H]3COP(O)(=S)O[C@H]3[C@@H](O)[C@H](n5cnc6c(=O)[nH]c(N)nc65)O[C@@H]3COP(O)(=S)O[C@H]3[C@@H](O)[C@H](n5cnc6c(=O)[nH]c(N)nc65)O[C@@H]3COP(O)(=S)O[C@H]3C[C@H](n5cc(C)c(=O)[nH]c5=O)O[C@@H]3COP(O)(=S)O[C@H]3[C@@H](O)[C@H](n5ccc(N)nc5=O)O[C@@H]3COP(O)(=S)O[C@H]3[C@@H](O)[C@H](n5cnc6c(N)ncnc65)O[C@@H]3COP(O)(=S)O[C@H]3[C@@H](O)[C@H](n5ccc(N)nc5=O)O[C@@H]3COP(O)(=S)O[C@H]3[C@@H](O)[C@H](n5cnc6c(=O)[nH]c(N)nc65)O[C@@H]3COP(O)(=S)O[C@H]3[C@@H](O)[C@H](n5cnc6c(N)ncnc65)O[C@@H]3COP(O)(=S)O[C@H]3C[C@H](n5cc(C)c(=O)[nH]c5=O)O[C@@H]3COP(O)(=S)O[C@H]3[C@H]5ON(OC)C[C@@]3(COP(O)(=S)O[C@H]3[C@H]6ON(OC)C[C@@]3(CO)O[C@H]6n3cc(C)c(N)nc3=O)O[C@H]5n3cc(C)c(=O)[nH]c3=O)O[C@H]4n3cc(C)c(N)nc3=O)O[C@@H](n3cc(C)c(=O)[nH]c3=O)[C@H](O1)[C@@H]2O` (stereo partly specified), the Activity entry in data set [1] is “Non-toxic”; in data set [2], “Dose-dependent effect”; in data set [3] it was “Non-toxic”; in data set [4], “Non-toxic”; in [5], “Toxic”; in data set [6], “Dose-dependent effect”. In addition, the Activity entry in [7] was “Non-toxic”. Besides, it took a dose of 8 mg/kg to reach the 50% effect level in data set [2] (ED50). The molecule further had a negative logarithm of the IC50 (pIC50) in data set [6] of 8.51. In addition, the Tm in data set [8] stood at 57.7 °C.
Consider `Cc1cn([C@@H]2O[C@]3(CO)CN(C)O[C@@H]2[C@@H]3OP(O)(=S)OC[C@]23CN(C)O[C@@H]([C@H](n4cc(C)c(=O)[nH]c4=O)O2)[C@@H]3OP(O)(=S)OC[C@H]2O[C@@H](n3cc(C)c(=O)[nH]c3=O)C[C@@H]2OP(O)(=S)OC[C@H]2O[C@@H](n3cnc4c(N)ncnc43)[C@H](O)[C@@H]2OP(O)(=S)OC[C@H]2O[C@@H](n3cnc4c(=O)[nH]c(N)nc43)[C@H](O)[C@@H]2OP(O)(=S)OC[C@H]2O[C@@H](n3ccc(N)nc3=O)[C@H](O)[C@@H]2OP(O)(=S)OC[C@H]2O[C@@H](n3cnc4c(N)ncnc43)[C@H](O)[C@@H]2OP(O)(=S)OC[C@H]2O[C@@H](n3ccc(N)nc3=O)[C@H](O)[C@@H]2OP(O)(=S)OC[C@H]2O[C@@H](n3cc(C)c(=O)[nH]c3=O)C[C@@H]2OP(O)(=S)OC[C@H]2O[C@@H](n3cnc4c(=O)[nH]c(N)nc43)[C@H](O)[C@@H]2OP(O)(=S)OC[C@H]2O[C@@H](n3cnc4c(=O)[nH]c(N)nc43)[C@H](O)[C@@H]2OP(O)(=S)OC[C@H]2O[C@@H](n3ccc(N)nc3=O)[C@H](O)[C@@H]2OP(O)(=S)OC[C@]23CN(C)O[C@@H]([C@H](n4cc(C)c(N)nc4=O)O2)[C@@H]3OP(O)(=S)OC[C@]23CN(C)O[C@@H]([C@H](n4cc(C)c(=O)[nH]c4=O)O2)[C@@H]3O)c(=O)nc1N` (stereo partly specified), for which, in data set [9], the result was Active. Further, the Activity entry in data set [1] was “Non-toxic”; in data set [2], “Dose-dependent effect”; in data set [3], “Non-toxic”; in data set [4], “Non-toxic”; in [5] it was “Toxic”; in [6], “Dose-dependent effect”. For the same molecule, the Activity entry in [7] is recorded as “Non-toxic”. The molecule also displayed an ED50 in data set [2] of 6 mg/kg. Further, the pIC50 in data set [6] is 8.60. Besides, in data set [8], the midpoint of thermal melting (Tm) came to 58.6 °C.
